# Arr AP2 block – inhibitors of beta-arrestin/AP2 binding, primary screen, biochemical, GPCR trafficking, flow cytometry | beta-arrestin 1 C-terminal peptide binding to AP2 beta2-adaptin appendage (human) | FITC-arrestin peptide / GST-AP2 beads; AP2 beta2 appendage carries R879A mutation | inhibition, % at 10 µM | actives 0.31% (n = 340,000) | AID 504490, 2011;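 active = inhibition above a set limit, near 3 SD of compounds lacking own fluorescence, cut at about 54% in these data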;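 note: plate controls were DMSO wells for no effect and 5 µM unlabelled arrestin peptide for full effect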
#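 system = GST-tagged AP2 beta2-adaptin appendage (R879A) on 4 µm glutathione beads | reagent = FITC-labelled arrestin peptide probe, 50 nM final | schedule = compound with beads 12 min RT, then probe 1 h RT | signal = HyperCyt-sampled flow cytometry, FL1 channel, ex 488/em 535 nm | read-out = percent response from loss of bead-bound FITC fluorescence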
# SENP1 FRET inh – human SENP1 catalytic domain inhibitors, primary screen, biochemical, FRET, uHTS. recombinant SENP1 catalytic domain, CyPet-SUMO1-YPet FRET cleavage. inhibition, % at 10 µM. AID 624204, 2012. actives 0.21% (n = 360,000);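 active = inhibition at least 30% at 10 µM, raw YFP signal under a set limit, fluorescence ratio 0.5 to 1.5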;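 note: 0% = enzyme with DMSO and 100% = no enzyme wells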
# Target sequence (Q9P0U3 419-644 limits assumed): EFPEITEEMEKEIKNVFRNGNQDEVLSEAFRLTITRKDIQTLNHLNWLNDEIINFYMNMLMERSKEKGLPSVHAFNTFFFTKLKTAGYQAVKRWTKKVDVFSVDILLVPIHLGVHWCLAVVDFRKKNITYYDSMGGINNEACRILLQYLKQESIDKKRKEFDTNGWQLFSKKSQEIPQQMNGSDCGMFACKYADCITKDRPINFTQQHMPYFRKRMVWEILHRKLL
#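 Material – human SENP1 catalytic domain · Input – SENP1 enzyme, 20 pM final · Compound dosing – single concentration of 10 µM compound, 0.5% DMSO final · Timing – enzyme reaction for 50 min at room temperature, dark · Measured by – FRET fluorescence in CFP and YFP emission channels · Control set – no-enzyme wells low, DMSO-plus-enzyme wells high control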
# GASC-1 inh – inhibitors of GASC-1 histone demethylase, primary screen, biochemical, fluorescence, DELFIA europium. Lysine-specific demethylase 4C (Homo sapiens), Q9H3R0. GST-JMJD2C(1-420) H3K9me3 demethylation. inhibition, % at 2.35 µM. actives 0.069% (n = 330,000);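 active = more than half of a compound's replicate wells show inhibition beyond 50%, single wells judged on their own value; inconclusive = some, but no more than half, of replicates pass 50% inhibition; inactive = no replicate passes 50% inhibition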;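 note: signal counts dimethyl H3K9 product captured on neutravidin plate; 0% = median of DMSO wells and 100% = 0.3 times that DMSO median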
# Target sequence (Q9H3R0 1-420 limits assumed): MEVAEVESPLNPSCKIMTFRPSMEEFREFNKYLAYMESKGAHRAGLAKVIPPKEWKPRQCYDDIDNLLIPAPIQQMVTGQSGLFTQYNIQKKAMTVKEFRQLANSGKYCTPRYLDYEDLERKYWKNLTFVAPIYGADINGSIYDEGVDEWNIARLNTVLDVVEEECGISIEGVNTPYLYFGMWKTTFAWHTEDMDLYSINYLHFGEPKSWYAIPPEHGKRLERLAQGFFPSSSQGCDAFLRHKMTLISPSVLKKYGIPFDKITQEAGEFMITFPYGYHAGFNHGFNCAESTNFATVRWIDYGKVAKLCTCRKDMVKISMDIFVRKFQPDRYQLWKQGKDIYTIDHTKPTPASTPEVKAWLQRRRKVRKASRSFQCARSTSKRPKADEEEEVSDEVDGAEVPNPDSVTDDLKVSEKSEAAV
# FAS TE block – FAS thioesterase domain inhibitors, primary screen, biochemical, fluorescence intensity, uHTS. Fatty acid synthase (Homo sapiens), P49327. recombinant FAS-TE, OMFH fluorogenic substrate, fluorescence endpoint. actives 0.67% (n = 360,000). inhibition, % at 15 µM;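 active = compounds whose normalised, plate-corrected inhibition of enzyme fluorescence in the single-dose primary screen is 50% or more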;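 note: 0% = DMSO with enzyme and 100% = substrate without enzyme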
# Active calls of the source: *; ? = inconclusive; · = not tested or not shown. A selection: hits, their analogues and other compounds. The true share with any hit is near 1.1%.
SMILES,Arr AP2 block,SENP1 FRET inh,GASC-1 inh,FAS TE block
O=C(NC1CCN(S(=O)(=O)c2ccccc2C(F)(F)F)CC1)c1ccco1,0,0,-16,-1
C[C@H](CO)N1C[C@H](C)[C@@H](CN(C)C(=O)NC2CCCCC2)Oc2c(NC(=O)Nc3ccc(C(F)(F)F)cc3)cccc2C1=O,7,0,·,85*
NC(=O)NC(=O)CSc1nnc(-c2ccco2)n1Cc1ccccc1,-2,-1,50*,-5
CN(c1ccc(C(=O)O)cc1)S(=O)(=O)c1ccccc1,-3,1,65*,-5
O=C1CCCC2=C1Sc1ccccc1N2,11,52*,0,-7
O=C(Nc1ccc([N+](=O)[O-])cc1)/C(=C/c1cccc([N+](=O)[O-])c1)NC(=O)C1CCCCC1,11,4,5,59*
O=C(O)CSc1cc(C(=O)c2cc(F)ccc2O)cn2c(=O)c3c(-c4ccccc4)csc3nc12,27,-33,-2,66*
O=C(Cc1cccs1)NCCS(=O)(=O)N1CCN(c2ccccc2)CC1,·,3,·,1
O=C(CN1C(=O)NC2(CCCC2)C1=O)OCc1ccc(F)cc1,-9,2,7,-6
Cc1nn(-c2ccc(F)cc2F)c(=O)c2noc(C)c12,27,0,6,-4
O=C1[C@H]2[C@@H](c3ccc(Cl)cc3)N3C(=O)N(c4cccc(Br)c4)C(=O)[C@@]3(Cc3ccc(Cl)cc3)[C@H]2C(=O)N1C1CCCCC1,2,2,4,91*
COCC(=O)N[C@H]1C=C[C@@H](CC(=O)NCc2ccccc2OC)O[C@@H]1CO,·,1,·,·
CC(C)(C)c1cc2nc(NCCc3ccc(S(N)(=O)=O)cc3)ccn2n1,·,-5,·,7
COc1ccc(NC(=O)/C(C#N)=C/c2ccc(OCCN3CCOCC3)c(OC)c2)c(OC)c1,24,0,-3,-2
CC(C)C[C@@]12C(=O)N(c3cccc(F)c3)C(=O)N1[C@H](c1ccc(F)cc1)[C@@H]1C(=O)N(C3CCCCC3)C(=O)[C@@H]12,3,1,5,82*
COc1cc([C@H]2OC[C@H]3[C@@H]2CO[C@@H]3c2ccc(O[C@H]3O[C@H](CO)[C@@H](O)[C@H](O)[C@H]3O)c(OC)c2)ccc1O[C@@H]1O[C@H](CO)[C@@H](O)[C@H](O)[C@H]1O,3,1,3,-6
COc1ccc(NS(=O)(=O)c2ccc(S(=O)(=O)N(C)C)cc2)cc1S(N)(=O)=O,-7,3,0,-3
NC(=O)c1ccsc1NC(=O)COC(=O)[C@@H]1CCCN1C(=O)c1cccs1,19,-5,·,-8
O=C(O)CCCC[C@@H]1SC[C@@H]2NC(=O)N[C@@H]21,-4,4,96*,1
CCC(=O)c1ccc(N2CCN(C(=O)c3cc([N+](=O)[O-])ccc3N3CCN(C)CC3)CC2)c(F)c1,-4,3,37,70*
C[C@H]1CN([C@@H](C)CO)C(=O)c2cccc(NC(=O)Nc3ccc(C(F)(F)F)cc3)c2O[C@@H]1CN(C)Cc1ccc(Cl)c(Cl)c1,-3,2,·,77*
Cc1cc(C)nc(NC(=NCCc2c[nH]c3ccccc23)NC(=O)Nc2ccccc2)n1,1,1,2,23
COc1ccc(NC(=S)N2CCCC(c3nc4ccc(C)cc4[nH]3)C2)c(OC)c1 (stereo not given),0,1,0,-4
Oc1ccc2c(c1)OCC1(O)Cc3cc(O)c(O)cc3C21 (stereo not given),11,31*,·,-18
CC(=O)c1ccc2c(c1)C1C=CCC1C(c1ccncc1)N2 (stereo not given),2,38*,3,2
SMILES,Arr AP2 block,SENP1 FRET inh,GASC-1 inh,FAS TE block
CCOC(=O)c1c(NC(=O)CN2CCCCC2)sc2c1CCCC2O (stereo not given),1,-5,-12,14
COc1ccc(C2=NOC(C3(S(=O)(=O)c4ccccc4)CC(O)C3)C2)cc1 (stereo not given),0,-1,-1,-11
O=C1CSC(=S)N1/N=C/c1ccc(O)c(O)c1O,57*,12,2,-1
C[C@@]12C(=O)N(c3cccc(F)c3)C(=O)N1[C@H](c1ccc(F)cc1)[C@@H]1C(=O)N(C3CCCCC3)C(=O)[C@@H]12,1,5,6,12
Cc1ccc2[nH]c(O)c(N=Nc3nc4ccccc4s3)c2c1,-6,35*,2,5
CCOc1cc(/C=C2\SC(=S)N(NS(=O)(=O)c3ccc(C)cc3)C2=O)ccc1O,53,83*,1,-2
COc1ccc(NC(=S)NCc2ccc(S(N)(=O)=O)cc2)cc1OC,-7,0,56*,-4
CN1CCN(c2nc3ccccn3c(=O)c2/C=C(\C#N)S(=O)(=O)c2ccc(Cl)cc2)CC1,18,-30,90*,25
COC(=O)C1=C(C(=O)OC)[C@@H]2N(Cc3ccccc3)c3ccccc3[C@@]23C[C@@H](C(=O)OC)N(C(=O)c2ccc(Br)cc2)C3=N1,5,5,-2,84*
Cc1cc(Br)ccc1NCc1ccccn1,6,0,17,2
Cc1c(C(=O)N2CCN(c3ccc([N+](=O)[O-])cc3)CC2)sc2ncn(CC(=O)N3CCOCC3)c(=O)c12,9,-1,2,3
O=C1c2ccc([N+](=O)[O-])cc2C(=O)N1Cc1cccnc1,15,2,52*,4
CCOc1ccc(CN2CCN(Cc3cnn(CC)c3C)CC2CCO)cc1 (stereo not given),24,0,5,-7
CC1C(=O)N(Cc2ccc([N+](=O)[O-])cc2)c2ccccc2N1C(=O)C1CC1 (stereo not given),·,·,60*,·
Cc1ccc(N2C(=O)C3C(C2=O)N2C(c4cccs4)C4C(=O)N(c5ccc(C)cc5)C(=O)C4N2C3c2cccs2)cc1 (stereo not given),0,-2,-9,84*
CCOc1ccc(C(=O)Nn2cnnc2)cc1OCC,-4,0,-4,-4

# High-throughput results: PubChem BioAssay, several laboratories
